Source: ChEMBL document CHEMBL3763095, “Naphtho[1',2':4,5]imidazo[1,2-a]pyridine-5,6-diones: Synthesis, enzymatic reduction and cytotoxic activity” (Bioorg Med Chem Lett, 2016)
Converted amounts (≈) assume the structure as drawn.

Columns and labels:
MCF7 [1] = test: Ratio of LC50 for human MCF7 cells expressing NQO1 in presence of NQO1 inhibitor dicoumarol to LC50 for human A549 cells expressing NQO1 in absence of NQO1 inhibitor dicoumarol; format: functional
MCF7 [2] = test: Cytotoxicity against human MCF7 cells expressing NQO1 assessed as cell viability after 24 hrs by MTT assay; format: functional; conditions: MCF7, 24 h, read-out: LC50 (the source's name)
Procedure, shortened: (§1)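 Cells exposed to the quinones for 24 h, then survival read by MTT assay. Viability expressed as percent of solvent-treated control cells. LC50 (concentration causing 50% lethal effect) obtained from logistic dose-response curves.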

A549 [3] = test: Cytotoxicity against human A549 cells expressing NQO1 assessed as cell viability after 24 hrs by MTT assay; format: functional; conditions: A549, 24 h, read-out: LC50 (the source's name); procedure, shortened: as §1
[4] = Cytotoxicity against NQO1-deficient human HL60 cells assessed as cell viability after 24 hrs by MTT assay; format: cell-based, HL-60; conditions: read-out: LC50; procedure, shortened: as §1
A549 [5] = test: Ratio of LC50 for human A549 cells expressing NQO1 in presence of NQO1 inhibitor dicoumarol to LC50 for human A549 cells expressing NQO1 in absence of NQO1 inhibitor dicoumarol; format: functional
Staphylococcus aureus = test: Antibacterial activity against Staphylococcus aureus ATCC 25923 after 16 hrs by two-fold microdillution method; format: functional; conditions: ATCC 25923, 16 h

SMILES	RatioLC50 (MCF7 [1])	CC50 (MCF7 [2])	CC50 (A549 [3])	CC50 at 24 h [4]	RatioLC50 (A549 [5])	MIC (Staphylococcus aureus)
O=C1C(=O)c2c(nc3ccccn23)-c2ccc([N+](=O)[O-])cc21	3.6	0.28 µM	0.12 µM	> 15 µM	3.3	–
O=C1C(=O)c2c(nc3ccc(Br)cn23)-c2ccccc21	–	1.39 µM	3.93 µM	> 15 µM	–	6.1 µM (≈ 2 µg/mL)
O=C1C(=O)c2c(nc3ccc(C(F)(F)F)cn23)-c2ccccc21	–	3.78 µM	0.9 µM	> 15 µM	–	6.3 µM (≈ 1.99 µg/mL)
O=C1C(=O)c2c(nc3ccc(F)cn23)-c2ccccc21	–	1.32 µM	2.03 µM	13 µM	–	15 µM (≈ 3.99 µg/mL)
O=C1C(=O)c2c(nc3ncccn23)-c2ccccc21	–	0.8 µM	1.6 µM	> 15 µM	–	8 µM (≈ 1.99 µg/mL)
O=C1C(=O)c2c(nc3ccc([N+](=O)[O-])cn23)-c2ccccc21	–	1.7 µM	2.3 µM	> 15 µM	–	–
O=C1C(=O)c2c(nc3ccccn23)-c2ccccc21	2.3	0.51 µM	0.67 µM	> 15 µM	3.1	16.1 µM (≈ 4 µg/mL)
Cc1ccn2c3c(nc2c1)-c1ccccc1C(=O)C3=O	–	1.25 µM	1.5 µM	> 15 µM	–	15.2 µM (≈ 3.99 µg/mL)
Cc1cccn2c3c(nc12)-c1ccccc1C(=O)C3=O	–	1.7 µM	3.4 µM	> 15 µM	–	15.2 µM (≈ 3.99 µg/mL)
Cc1ccc2nc3c(n2c1)C(=O)C(=O)c1ccccc1-3	–	3.94 µM	8.34 µM	> 15 µM	–	15.2 µM (≈ 3.99 µg/mL)
O=C1C(=O)c2c(nc3ccc4ccccc4n23)-c2ccccc21	–	> 15 µM	> 15 µM	> 15 µM	–	–
O=C1C(=O)c2c(nc3ccc(Cl)cn23)-c2ccccc21	–	3.41 µM	2.06 µM	10 µM	–	7 µM (≈ 1.98 µg/mL)
COc1ccc2nc3c(n2c1)C(=O)C(=O)c1ccccc1-3	–	2.1 µM	3.35 µM	> 15 µM	–	14.3 µM (≈ 3.98 µg/mL)
CC1(C)S[C@@H]2[C@H](NC(=O)[C@H](N)c3ccc(O)cc3)C(=O)N2[C@H]1C(=O)O [AMOXICILLIN]	–	–	–	–	–	0.3 µM (≈ 0.11 µg/mL)
COc1cccc2c1C(=O)c1c(O)c3c(c(O)c1C2=O)C[C@@](O)(C(=O)CO)C[C@@H]3O[C@H]1C[C@H](N)[C@H](O)[C@H](C)O1 [DOXORUBICIN]	–	1.56 µM	1.17 µM	0.37 µM	–	–
CN[C@@H]1[C@H](O[C@H]2[C@H](O[C@H]3[C@H](O)[C@@H](O)[C@H](N=C(N)N)[C@@H](O)[C@@H]3N=C(N)N)O[C@@H](C)[C@]2(O)C=O)O[C@@H](CO)[C@H](O)[C@H]1O [STREPTOMYCIN]	–	–	–	–	–	5.4 µM (≈ 3.14 µg/mL)
